Results as given in ChEMBL document CHEMBL5321292, “Targeting Cytotoxic Agents through EGFR-Mediated Covalent Binding and Release” (J Med Chem, 2023).
Values belong to the compound of their own block, whether it stands above or below them. The source made the active and inactive calls. No cut-off for these calls is given here.

Experiments:
[1] = Stability of compound assessed as formation of 5-fluorouracil by measuring half life
[2] = biological target: Epidermal growth factor receptor (Mus musculus, UniProt Q01279); assay: Inhibition of C-terminal his6-tagged mouse EGFR by TR-FRET assay
Chain of Epidermal growth factor receptor (Mus musculus, UniProt Q01279) (Q01279 whole entry): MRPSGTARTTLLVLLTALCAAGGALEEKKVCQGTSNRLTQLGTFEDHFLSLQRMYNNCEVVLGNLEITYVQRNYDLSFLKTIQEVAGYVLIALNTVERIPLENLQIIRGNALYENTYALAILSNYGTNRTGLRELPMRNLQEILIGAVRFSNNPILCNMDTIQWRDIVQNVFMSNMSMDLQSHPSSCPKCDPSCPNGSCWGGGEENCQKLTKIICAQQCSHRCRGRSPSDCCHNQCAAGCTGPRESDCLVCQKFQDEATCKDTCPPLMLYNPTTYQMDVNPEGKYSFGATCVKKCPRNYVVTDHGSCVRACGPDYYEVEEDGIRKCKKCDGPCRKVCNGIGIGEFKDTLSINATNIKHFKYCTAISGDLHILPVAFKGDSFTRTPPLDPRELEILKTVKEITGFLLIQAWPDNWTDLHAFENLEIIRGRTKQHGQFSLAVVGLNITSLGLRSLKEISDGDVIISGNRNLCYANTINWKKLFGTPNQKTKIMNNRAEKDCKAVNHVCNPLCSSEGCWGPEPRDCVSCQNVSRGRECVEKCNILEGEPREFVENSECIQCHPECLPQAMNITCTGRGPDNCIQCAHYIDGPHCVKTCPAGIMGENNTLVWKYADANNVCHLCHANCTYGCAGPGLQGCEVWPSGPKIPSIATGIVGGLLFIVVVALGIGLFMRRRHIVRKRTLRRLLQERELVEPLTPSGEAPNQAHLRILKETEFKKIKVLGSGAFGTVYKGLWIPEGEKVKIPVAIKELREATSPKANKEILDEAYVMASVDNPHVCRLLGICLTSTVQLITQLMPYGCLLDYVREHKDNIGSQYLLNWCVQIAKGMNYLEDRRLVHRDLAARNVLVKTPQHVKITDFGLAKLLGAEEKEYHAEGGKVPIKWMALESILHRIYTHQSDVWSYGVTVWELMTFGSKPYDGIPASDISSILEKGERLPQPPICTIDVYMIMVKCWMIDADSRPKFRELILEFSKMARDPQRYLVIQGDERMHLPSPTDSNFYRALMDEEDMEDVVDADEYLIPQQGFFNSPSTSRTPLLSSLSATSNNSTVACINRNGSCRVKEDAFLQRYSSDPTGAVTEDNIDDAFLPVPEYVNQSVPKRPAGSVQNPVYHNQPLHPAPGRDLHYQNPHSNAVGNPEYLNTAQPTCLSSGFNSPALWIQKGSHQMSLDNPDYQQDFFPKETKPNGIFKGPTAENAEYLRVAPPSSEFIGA

[3] = biological target: T1, Epidermal growth factor receptor (Homo sapiens, UniProt P00533); assay: Inhibition of EGFR in human A-431 cells incubated for 2.5 hrs by HTRF analysis; format: cell-based
T1 sequence (P00533 whole entry): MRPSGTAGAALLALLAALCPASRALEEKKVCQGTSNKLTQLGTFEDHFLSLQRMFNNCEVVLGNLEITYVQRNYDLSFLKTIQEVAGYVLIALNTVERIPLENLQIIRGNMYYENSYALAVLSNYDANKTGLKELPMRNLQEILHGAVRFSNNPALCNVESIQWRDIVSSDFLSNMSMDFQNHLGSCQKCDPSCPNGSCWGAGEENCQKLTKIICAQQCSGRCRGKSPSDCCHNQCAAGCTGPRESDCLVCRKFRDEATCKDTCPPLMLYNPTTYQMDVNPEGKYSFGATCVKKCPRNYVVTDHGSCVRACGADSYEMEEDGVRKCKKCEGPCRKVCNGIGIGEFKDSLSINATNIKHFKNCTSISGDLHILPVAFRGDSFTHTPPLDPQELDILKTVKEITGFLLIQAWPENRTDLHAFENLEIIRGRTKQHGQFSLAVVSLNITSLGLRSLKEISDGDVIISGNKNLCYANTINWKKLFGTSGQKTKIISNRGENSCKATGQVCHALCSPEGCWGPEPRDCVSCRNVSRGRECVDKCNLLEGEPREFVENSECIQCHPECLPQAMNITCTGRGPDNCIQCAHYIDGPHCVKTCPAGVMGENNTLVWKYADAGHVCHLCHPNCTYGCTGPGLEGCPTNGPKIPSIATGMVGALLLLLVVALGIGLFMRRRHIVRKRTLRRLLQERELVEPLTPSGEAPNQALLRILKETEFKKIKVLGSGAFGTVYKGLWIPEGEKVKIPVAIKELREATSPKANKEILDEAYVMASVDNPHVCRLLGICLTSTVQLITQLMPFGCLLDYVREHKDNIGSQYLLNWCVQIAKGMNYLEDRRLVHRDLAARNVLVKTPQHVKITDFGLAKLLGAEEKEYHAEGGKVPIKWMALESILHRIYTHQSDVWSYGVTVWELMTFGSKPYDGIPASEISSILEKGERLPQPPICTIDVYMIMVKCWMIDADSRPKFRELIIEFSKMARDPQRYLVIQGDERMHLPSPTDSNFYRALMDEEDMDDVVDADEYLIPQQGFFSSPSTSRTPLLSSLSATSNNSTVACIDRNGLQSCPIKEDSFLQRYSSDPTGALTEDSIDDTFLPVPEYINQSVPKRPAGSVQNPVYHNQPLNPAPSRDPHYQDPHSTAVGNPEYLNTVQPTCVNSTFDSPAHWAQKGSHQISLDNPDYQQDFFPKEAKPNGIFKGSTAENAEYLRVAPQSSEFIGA
Procedure, shortened: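 A431 cells plated at 20 000/well and allowed to adhere for 24 h. Treated 2.5 h in duplicate (0.1% DMSO), then stimulated with 100 ng/mL EGF for 30 min. Lysed 30 min at room temperature. HTRF measured pEGFR (Tyr1068) and total EGFR at 665/620 nm. Values taken as pEGFR/total EGFR ratio, expressed as % of 0 μM control.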

[4] = biological target: T1, Epidermal growth factor receptor; assay: Inhibition of EGFR phosphorylation in human A-431 cells incubated for 4 hr
[5] = biological target: T1, Epidermal growth factor receptor; assay: Inhibition of EGFR phosphorylation in human A-431 cells at 1 uM incubated for 4 hr by Western blot analysis; format: cell-based
Procedure, shortened: (§1)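 A431 cells treated for 4 h and lysed in Phosphosafe buffer with protease inhibitors. Western blot probed with anti-EGFR and anti-pEGFR primary antibodies (1:1000 in 5% BSA) plus a loading control, then HRP-conjugated secondary antibodies. Bands detected by ECL.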

A-431 [6] = assay: Antiproliferative activity against human A-431 cells assessed as cell growth inhibition measured after 72 hrs in presence of 5-fluorouracil by SRB assay; format: functional, cell-based; conditions: A-431, 72 h
Procedure, shortened: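 A431 cells (ECACC) seeded day 0 at exponential-growth density in DMEM + 10% FBS. Compound diluted in medium and added day 1, final DMSO 0.1%. Incubated 72 h at 37 °C, 5% CO2. Fixed with 50% TCA at 4 °C for 1 h, stained with 0.4% SRB for 30 min, washed with 1% AcOH, solubilised in 10 mM Tris pH 10.5. Absorbance read at 570 nm.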

[7] = biological target: T1, Epidermal growth factor receptor; assay: Inhibition of EGFR phosphorylation in human A-431 cells at 10 uM incubated for 4 hr by Western blot analysis; format: cell-based
Procedure, shortened: as §1

A-431 [8] = assay: Antiproliferative activity against human A-431 cells assessed as cell growth inhibition measured after 72 hrs by SRB assay; format: functional, cell-based; conditions: A-431, read-out: pGI50 (converted)

Compound: COc1ccc(OC(=O)/C=C/n2cc(F)c(=O)[nH]c2=O)cc1
t1/2 [1]: 36 h

Compound: O=C(/C=C/n1cc(F)c(=O)[nH]c1=O)Oc1ccc(F)cc1
t1/2 [1]: 3 h

Compound: O=C(/C=C/n1cc(F)c(=O)[nH]c1=O)Oc1ccc(Cl)cc1
t1/2 [1]: 2.9 h

Compound: COc1cc2ncnc(Nc3ccc(F)c(Cl)c3)c2cc1OC(=O)/C=C/CN1CCCCC1
inhibition [5]: Active
IC50 (A-431 [6]): 631 nM

Compound: O=C(/C=C/n1cc(F)c(=O)[nH]c1=O)Oc1ccc([N+](=O)[O-])cc1
t1/2 [1]: 0.1 h

Results, then the compound that gave them:

IC50 [2]: 50.1 nM
IC50 [3]: 2510 nM
IC50 [4]: 2510 nM
Compound: COc1cc2ncnc(Nc3ccc(F)c(Cl)c3)c2cc1NC(=O)/C=C/n1cc(F)c(=O)[nH]c1=O

t1/2 [1]: 10 h
Compound: COCCOCCOc1ccc(NC(=O)/C=C/n2cc(F)c(=O)[nH]c2=O)cc1

t1/2 [1]: 2.5 h
Compound: N#Cc1ccc(OC(=O)/C=C/n2cc(F)c(=O)[nH]c2=O)cc1

inhibition [5]: inactive
IC50 [2]: 158 nM
IC50 [3]: 15.8 nM
IC50 [4]: 15.8 nM
inhibition [7]: Active
GI50 (A-431 [8]): 5010 nM
Compound: COc1cc2ncnc(Nc3ccc(F)c(Cl)c3)c2cc1OC(=O)/C=C/n1cc(F)c(=O)[nH]c1=O

t1/2 [1]: ~ 36 hr
Compound: O=C(/C=C/n1cc(F)c(=O)[nH]c1=O)Cc1ccccc1
